Measured values as given in ChEMBL document CHEMBL1773057, “Design, synthesis and in vitro antimicrobial evaluation of novel Imidazo[1,2-a]pyridine and imidazo[2,1-b][1,3]benzothiazole motifs” (2011).
Values after ≈ are worked out from the molar mass of the structure shown.

Columns and labels:
Assay type in all cases: functional
Candida albicans = test: Antimicrobial activity against Candida albicans after 48 hrs by broth microdilution method
Outline: (§1)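 Fungi were grown on Sabouraud dextrose agar. Inocula were prepared in Sabouraud liquid medium at 37 °C for 12 h, then diluted in RPMI-1640 with L-glutamine, MOPS-buffered at pH 7. Compounds were made as 1000 µg/mL stocks in 50% DMSO/H₂O and tested as two-fold dilutions from 500 µg/mL. Sealed plates were incubated at 37 °C for 48 h in a humid chamber. MIC was the lowest concentration without visible turbidity.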

Aspergillus flavus = test: Antimicrobial activity against Aspergillus flavus after 48 hrs by broth microdilution method; outline: as §1
Escherichia coli = test: Antimicrobial activity against Escherichia coli after 24 hrs by broth microdilution method
Outline: (§2)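 Broth microdilution. Bacteria were grown on Mueller-Hinton agar and diluted in Mueller-Hinton broth. Compounds were made as 1000 µg/mL stocks in 50% DMSO/H₂O and added to wells as two-fold dilutions starting at 500 µg/mL, then inoculated. Sealed plates were incubated at 37 °C for 24 h in a humid chamber. MIC was the lowest concentration with no visible turbidity.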

Enterococcus faecalis = test: Antimicrobial activity against Enterococcus faecalis after 24 hrs by broth microdilution method; outline: as §2
Nannizzia gypsea = test: Antimicrobial activity against Microsporum gypseum after 48 hrs by broth microdilution method; outline: as §1
Staphylococcus aureus = test: Antimicrobial activity against Staphylococcus aureus after 24 hrs by broth microdilution method; outline: as §2
Priestia megaterium = test: Antimicrobial activity against Bacillus megaterium after 24 hrs by broth microdilution method; outline: as §2
Klebsiella aerogenes = test: Antimicrobial activity against Enterobacter aerogenes after 24 hrs by broth microdilution method; outline: as §2
Candida parapsilosis = test: Antimicrobial activity against Candida parapsilosis after 48 hrs by broth microdilution method; settings: Lodderomyces parapsilosis; outline: as §1
Pseudomonas aeruginosa = test: Antimicrobial activity against Pseudomonas aeruginosa after 24 hrs by broth microdilution method; outline: as §2

Row | Compound | MIC (Candida albicans) | MIC (Aspergillus flavus) | MIC (Escherichia coli) | MIC (Enterococcus faecalis) | MIC (Nannizzia gypsea) | MIC (Staphylococcus aureus) | MIC (Priestia megaterium) | MIC (Klebsiella aerogenes) | MIC (Candida parapsilosis) | MIC (Pseudomonas aeruginosa)
1 | Cc1ccc2nc(-c3ccc4nc(-c5cnc6ccc(Br)cc6c5)c(Nc5ccc(F)cc5)n4c3)[nH]c2c1 | 16.4 µg/mL (≈ 29 µM) | 15.4 µg/mL (≈ 27.4 µM) | 6.21 µg/mL (≈ 11 µM) | 7.34 µg/mL (≈ 13 µM) | 17.5 µg/mL (≈ 31.1 µM) | 7.43 µg/mL (≈ 13.2 µM) | 7.54 µg/mL (≈ 13.4 µM) | 5.35 µg/mL (≈ 9.5 µM) | 15.5 µg/mL (≈ 27.6 µM) | 5.45 µg/mL (≈ 9.67 µM)
2 | Fc1ccc(Nc2c(-c3c[nH]c4ccc(F)cc34)nc3sc4cc(F)ccc4n23)cc1 | 1.15 µg/mL (≈ 2.65 µM) | 1.15 µg/mL (≈ 2.65 µM) | 0.14 µg/mL (≈ 0.322 µM) | 0.41 µg/mL (≈ 0.944 µM) | 1.23 µg/mL (≈ 2.83 µM) | 0.18 µg/mL (≈ 0.414 µM) | 1.52 µg/mL (≈ 3.5 µM) | 0.23 µg/mL (≈ 0.529 µM) | 1.24 µg/mL (≈ 2.85 µM) | 0.11 µg/mL (≈ 0.253 µM)
3 | COc1ccc2ncc(-c3nc4sc5cc(F)ccc5n4c3Nc3ccc(F)cc3)cc2c1 | 11.2 µg/mL (≈ 24.4 µM) | 15.3 µg/mL (≈ 33.4 µM) | 10.4 µg/mL (≈ 22.7 µM) | 11.2 µg/mL (≈ 24.4 µM) | 17.5 µg/mL (≈ 38.2 µM) | 12.4 µg/mL (≈ 27.1 µM) | 19.1 µg/mL (≈ 41.8 µM) | 13.4 µg/mL (≈ 29.3 µM) | 13.6 µg/mL (≈ 29.6 µM) | 11.9 µg/mL (≈ 25.9 µM)
4 | O=[N+]([O-])c1ccc(-c2nnc(-c3ccc4nc(-c5c[nH]c6ccc(Br)cc56)c(Nc5ccc(F)cc5)n4c3)o2)cc1 | 6.63 µg/mL (≈ 10.9 µM) | 8.31 µg/mL (≈ 13.6 µM) | 3.32 µg/mL (≈ 5.44 µM) | 2.11 µg/mL (≈ 3.46 µM) | 11.2 µg/mL (≈ 18.4 µM) | 2.45 µg/mL (≈ 4.01 µM) | 4.34 µg/mL (≈ 7.11 µM) | 3.13 µg/mL (≈ 5.13 µM) | 5.71 µg/mL (≈ 9.35 µM) | 2.45 µg/mL (≈ 4.01 µM)
5 | CC1(C)S[C@@H]2[C@H](NC(=O)[C@H](N)c3ccc(O)cc3)C(=O)N2[C@H]1C(=O)O [AMOXICILLIN] | – | – | 15.3 µg/mL (≈ 41.9 µM) | 1.62 µg/mL (≈ 4.43 µM) | – | 12.9 µg/mL (≈ 35.4 µM) | 2.28 µg/mL (≈ 6.24 µM) | 3.45 µg/mL (≈ 9.44 µM) | – | 14.7 µg/mL (≈ 40.1 µM)
6 | O=[N+]([O-])c1ccc(-c2nnc(-c3ccc4nc(-c5cnc6ccc(Br)cc6c5)c(Nc5ccc(F)cc5)n4c3)o2)cc1 | 6.4 µg/mL (≈ 10.3 µM) | 7.15 µg/mL (≈ 11.5 µM) | 1.72 µg/mL (≈ 2.76 µM) | 2.13 µg/mL (≈ 3.42 µM) | 8.27 µg/mL (≈ 13.3 µM) | 1.45 µg/mL (≈ 2.33 µM) | 3.11 µg/mL (≈ 5 µM) | 1.27 µg/mL (≈ 2.04 µM) | 5.34 µg/mL (≈ 8.58 µM) | 1.58 µg/mL (≈ 2.54 µM)
7 | Cc1ccc(-c2cnc(-c3ccc4nc(-c5c[nH]c6ccc(Br)cc56)c(Nc5ccc(F)cc5)n4c3)[nH]2)cc1 | 19.5 µg/mL (≈ 33.8 µM) | 16.5 µg/mL (≈ 28.5 µM) | 6.11 µg/mL (≈ 10.6 µM) | 7.32 µg/mL (≈ 12.7 µM) | 15.6 µg/mL (≈ 27 µM) | 5.13 µg/mL (≈ 8.88 µM) | 1.25 µg/mL (≈ 2.16 µM) | 6.22 µg/mL (≈ 10.8 µM) | 18.4 µg/mL (≈ 31.9 µM) | 8.28 µg/mL (≈ 14.3 µM)

The remaining molecules from weak to strong by MIC (Escherichia coli), led by results:

Row | MIC (Candida albicans) | MIC (Aspergillus flavus) | MIC (Escherichia coli) | MIC (Enterococcus faecalis) | MIC (Nannizzia gypsea) | MIC (Staphylococcus aureus) | MIC (Priestia megaterium) | MIC (Klebsiella aerogenes) | MIC (Candida parapsilosis) | MIC (Pseudomonas aeruginosa) | Compound
8 | 17.5 µg/mL (≈ 39.2 µM) | 15.5 µg/mL (≈ 34.8 µM) | 19.7 µg/mL (≈ 44.1 µM) | 19.5 µg/mL (≈ 43.8 µM) | 19.6 µg/mL (≈ 44 µM) | 17.4 µg/mL (≈ 38.9 µM) | 23.4 µg/mL (≈ 52.5 µM) | 17.8 µg/mL (≈ 40 µM) | 16.6 µg/mL (≈ 37.2 µM) | 18.5 µg/mL (≈ 41.5 µM) | COc1ccc2[nH]cc(-c3nc4sc5cc(F)ccc5n4c3Nc3ccc(F)cc3)c2c1
9 | 14.6 µg/mL (≈ 34 µM) | 14.6 µg/mL (≈ 33.8 µM) | 14.5 µg/mL (≈ 33.7 µM) | 9.17 µg/mL (≈ 21.3 µM) | 10.5 µg/mL (≈ 24.5 µM) | 10.1 µg/mL (≈ 23.5 µM) | 22.1 µg/mL (≈ 51.5 µM) | 14.6 µg/mL (≈ 34 µM) | 16.5 µg/mL (≈ 38.3 µM) | 16.2 µg/mL (≈ 37.6 µM) | Cc1ccc2[nH]cc(-c3nc4sc5cc(F)ccc5n4c3Nc3ccc(F)cc3)c2c1
10 | 12.2 µg/mL (≈ 20.7 µM) | 11.3 µg/mL (≈ 19.1 µM) | 2.43 µg/mL (≈ 4.11 µM) | 2.32 µg/mL (≈ 3.92 µM) | 11.2 µg/mL (≈ 18.9 µM) | 1.24 µg/mL (≈ 2.1 µM) | 3.15 µg/mL (≈ 5.33 µM) | 1.74 µg/mL (≈ 2.94 µM) | 12.2 µg/mL (≈ 20.7 µM) | 2.57 µg/mL (≈ 4.35 µM) | Cc1ccc(-c2nnc(-c3ccc4nc(-c5cnc6ccc(Br)cc6c5)c(Nc5ccc(F)cc5)n4c3)o2)cc1
11 | 4.23 µg/mL (≈ 7.12 µM) | 7.63 µg/mL (≈ 12.8 µM) | 2.14 µg/mL (≈ 3.6 µM) | 3.36 µg/mL (≈ 5.65 µM) | 9.41 µg/mL (≈ 15.8 µM) | 2.12 µg/mL (≈ 3.57 µM) | 4.12 µg/mL (≈ 6.93 µM) | 3.15 µg/mL (≈ 5.3 µM) | 5.34 µg/mL (≈ 8.98 µM) | 2.32 µg/mL (≈ 3.9 µM) | O=[N+]([O-])c1ccc2nc(-c3ccc4nc(-c5cnc6ccc(Br)cc6c5)c(Nc5ccc(F)cc5)n4c3)[nH]c2c1
12 | – | – | 2.12 µg/mL (≈ 4.68 µM) | 28.6 µg/mL (≈ 63 µM) | – | 34.6 µg/mL (≈ 76.4 µM) | 126 µg/mL (≈ 279 µM) | 27.1 µg/mL (≈ 59.8 µM) | – | 16.4 µg/mL (≈ 36.2 µM) | C=CC1=C(C(=O)O)N2C(=O)[C@@H](NC(=O)/C(=N\OCC(=O)O)c3csc(N)n3)[C@H]2SC1 [CEFIXIME]
13 | 1.11 µg/mL (≈ 1.96 µM) | 1.36 µg/mL (≈ 2.4 µM) | 1.34 µg/mL (≈ 2.36 µM) | 1.47 µg/mL (≈ 2.59 µM) | 1.21 µg/mL (≈ 2.13 µM) | 1.46 µg/mL (≈ 2.57 µM) | 2.53 µg/mL (≈ 4.46 µM) | 1.55 µg/mL (≈ 2.73 µM) | 1.22 µg/mL (≈ 2.15 µM) | 1.35 µg/mL (≈ 2.38 µM) | Fc1ccc(Nc2c(-c3cnc4ccc(Br)cc4c3)nc3ccc(-c4nc5ccc(F)cc5[nH]4)cn23)cc1
14 | 1.05 µg/mL (≈ 1.77 µM) | 0.72 µg/mL (≈ 1.21 µM) | 1.15 µg/mL (≈ 1.94 µM) | 1.21 µg/mL (≈ 2.04 µM) | 0.84 µg/mL (≈ 1.42 µM) | 0.63 µg/mL (≈ 1.06 µM) | 4.07 µg/mL (≈ 6.86 µM) | 0.81 µg/mL (≈ 1.36 µM) | 1.15 µg/mL (≈ 1.94 µM) | 1.34 µg/mL (≈ 2.26 µM) | Fc1ccc(Nc2c(-c3cnc4ccc(Br)cc4c3)nc3ccc(-c4ncc(-c5ccc(F)cc5)[nH]4)cn23)cc1
